Bioassay records from PubChem BioAssay.
WT yeast gro inh – growth inhibition of WT yeast, mitochondrial fusion screen; 190,000 compounds, 2.1% hits; mitochondrial fusion phenotypic screen, WT strain; inhibition, % at 10 µM; in the data active = inhibition above about 58%; tested in S. cerevisiae
ROMK mod – modulators of human ROMK potassium channel; Tet-inducible ROMK, thallium flux fluorescence; actives lie on both sides; B-score at 10 µM; 130,000 compounds, 2% hits; AID 1918;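 active = signal ratio slope over the read window, or its plate-corrected B-score, at least 3 SD from the plate mean, either direction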;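 also: B-score of the F/F0 ratio slope over 7 to 12 s after thallium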
RBBP9 inh – human RBBP9 hydrolase inhibition. O75884. recombinant RBBP9, FP-Rh probe fluorescence polarization. inhibition, % at 7.94 µM. 220,000 compounds, 0.2% hits;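 active = inhibition above the campaign mean of all tested compounds plus 3 SD, cut at about 14% in these data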;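 also: plate controls were DMSO wells with RBBP9 for no effect and wells lacking RBBP9 protein for full effect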
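Measured by – fluorescence polarization · Test system – RBBP9 protein · Input – 2.5 µM RBBP9 dispensing solution, before mixing · Measure – percent inhibition from mP, scaled between DMSO and no-protein wells · Benchmarks – DMSO-treated enzyme wells and wells lacking RBBP9 · Times – preincubation 30 min plus labeling 45 min at 25 °C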
NCF1 inh – blocks human p47phox regulatory protein of NADPH oxidases; P14598; inhibition, % at 24.7 µM; AID 1274; p47phox/p22phox peptide binding, fluorescence polarization, 2 h; 220,000 compounds, 0.53% hits;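 active = inhibition above about 30%, limit read from the data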;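 also: 0% = p47phox with labelled peptide and 100% = labelled peptide alone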
14-3-3 Bad PPI – disrupts binding of bovine 14-3-3 zeta to phospho-Bad peptide; TR-FRET 14-3-3zeta/Dy647-pBad peptide displacement, 1 h; 220,000 compounds, 0.71% hits; P63103; inhibition, % at 21.7 µM;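 active = inhibition above about 70%, limit read from the data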;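 also: 0% = full 14-3-3 plus peptide FRET controls and 100% = background without 14-3-3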
KCC2 mod – KCC2 (human) Cl- transport modulation. Q9H2X9. KCC2 cells, thallium flux FluoZin-2 fluorescence. B-score of Tl+ flux slope (higher = more flux/activation; lower = inhibition) at 10 µM. 190,000 compounds, 2.2% hits;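 active = thallium flux slope and its plate-corrected score both differing from the plate sample mean at a set confidence after two filtering rounds, in either direction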;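 also: slope of fluorescence scaled to starting intensity during 10 to 20 s after thallium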
An asterisk follows results filed as active; / = no result given; [ ] = remark or other dose. Rows were chosen to be rich in hits. Some 5.8% of all compounds tested hit in one or more screens of this group.

SMILES	WT yeast gro inh	ROMK mod	RBBP9 inh	NCF1 inh	14-3-3 Bad PPI	KCC2 mod
COc1ccccc1-c1cc(C(F)(F)F)nc(N2CCCCC2)n1	74*	-0.23	-2	-11	-2	/
O=C1OCc2ccc(NS(=O)(=O)c3ccc(C(F)(F)F)cc3)cc21	/	-0.011	1	-7	6	-0.38
COc1cc2cccc(OC)c(=O)c2c(OC)c1OC	6	0.61	-1	1	-16	-0.05
CCn1cc(CN2CCc3c([nH]c4ccccc34)C2c2cccc(OC)c2OC)c(C)n1 (centres undefined)	-12	-0.044	0	-4	-9	/
Cc1nc(N2CCN(c3ccccc3)CC2)c2c3c(sc2n1)CCC3	74*	/	/	/	/	/
CCOC(=O)C1=C(C)NC(SC)=NC1c1ccc(OC)cc1 (centres undefined)	1	/	5	-11	43	-0.027
CC(C)C(C)NC(=O)COC(=O)c1cc(S(=O)(=O)N(C)C)ccc1N1CCCC1 (centres undefined)	-3	-0.75	-9	5	-4	1
O=C(CNC(=O)/C(=C\c1ccc(F)cc1)NC(=O)c1ccccc1)OCc1ccccc1	-4	/	-1	-16	5	-2.2
O=C(c1ccncc1)N1CCN(C(=O)c2cccc3ccccc23)CC1	8	/	-8	-5	-13	-0.55
CCCCN(CCCC)c1ncnc2nc[nH]c12	78*	1	-6	14	11	-2
COc1ccc(C(=O)N/N=C(\c2ccccc2)c2ccccn2)cc1	68*	0.73	-7	-2	5	-0.0045
COc1cc(OC)cc(-c2nc3ccccc3c(=O)n2OC(=O)c2ccc(Br)cc2)c1	-7	0.33	-4	-8	4	-0.6
O=C(CNC1CCCCC1)Nc1cc(S(=O)(=O)N2CCOCC2)ccc1Cl	-7	0.68	-1	-7	-2	-1.3
C#CCOCCOCCOCCNc1nc(N2CCN(C(=O)[C@H]([C@@H](C)CC)n3cc([C@@H](N)Cc4ccc(O)cc4)nn3)CC2)nc(N2CCN(C(=O)[C@H](Cc3cc4ccccc4[nH]3)n3cc([C@@H](N)C(C)CC)nn3)CC2)n1 (some centres undefined)	-6	/	-6	19	8	-0.16
COc1ccc(OC(=O)NCCc2ccccc2)cc1	/	/	-10	-13	-3	-0.98
COc1cc(Cl)cc(/C=C/c2ccc3ccccc3n2)c1OC(C)=O	60*	0.44	-4	-5	-6	-1.5
CC1CCCC(C)N1C(=O)c1cccc2c1-c1ccccc1/C2=N/O (centres undefined)	15	-1.8	-11	-4	-5	-0.11
CCc1ccc(NC(=O)C(=O)NCCOc2ccccc2Cl)cc1	10	-0.36	-2	-6	-3	-0.13
O=C(NCc1cccnc1)c1ccccc1CCc1ccccc1	1	0.31	3	0	6	-0.93
CCCn1nc(C(=O)Oc2ccc3c(C)cc(=O)oc3c2)c2ccccc2c1=O	1	-0.59	-2	4	1	-0.65
COc1ccc(NC(=O)c2csc(Cc3ccc(Cl)cc3)n2)cc1	59*	-0.7	-8	-10	-15	/
COc1ccc2c(-c3ccccc3)cc(N3CCOCC3)nc2c1	21	/	-10	-9	86*[fluorescence artefact?]	-0.21
COc1ccc(-c2csc3[nH]c(=S)n(-c4ccccc4)c(=O)c23)cc1OC	-3	0.75	-10	-10	12	0.43
Oc1ccccc1N1CCN(C(=S)NCCc2ccccc2)CC1	8	-0.041	-3	47*	-19	-1.7
C=CCNCCCCOc1c(Cl)cc(C)cc1Br	7	/	3	2	27	-0.014
SMILES	WT yeast gro inh	ROMK mod	RBBP9 inh	NCF1 inh	14-3-3 Bad PPI	KCC2 mod
COc1cc(OC)nc(Oc2ccccc2C(=O)Oc2ccc(F)cc2Cl)n1	69*	/	-7	-8	-17	-1.5
CC(=O)N/N=C/c1cc(C(C)C)cc(/C=N/NC(C)=O)c1O	9	-3.3*	1	28	-22	5.7*
CCCn1nc(C(=O)OCC(=O)Nc2cccc(OC)c2)c2ccccc2c1=O	2	/	2	-4	-4	-1.8
N#Cc1nc(Cc2cccc3ccccc23)oc1NCc1ccc(F)cc1	71*	-0.095	-12	-12	-4	-2.8
COc1ccc2c(c1)cc(C(=O)O)n2C	-2	/	-6	-5	-11	-0.11
CCC(C)(C)n1nnnc1C(c1ccc(O)c(OC)c1)N1CCc2ccccc2C1 (centres undefined)	7	/	5	-2	82*	/
Cc1coc2c1C(=O)C(=O)c1c-2ccc2c1CCCC2(C)C	73*	/	4	-2	-6	-0.054
Cc1ccc(-c2nnc(NCc3ccccc3)c3ccccc23)cc1	-12	/	-4	-2	0	-1.5
Cc1cccc(C(=O)c2cnc3ccccc3c2-c2ccccc2)c1	62*	-0.2	3	-1	2	-1.7
C/C(=N\NC(=S)Nc1cccc(C)c1)c1cccc(N)c1	10	/	-5	-9	-1	9.2*
CCn1cc(C=C2C(=O)c3ccccc3C2=O)c2ccccc21	11	-0.043	-3	75*	-306	-0.015
COc1ccc(C2CC(c3ccccc3)=NN2C(=O)COC(=O)c2nc3nccc(C)n3n2)cc1 (centres undefined)	1	0.19	-8	-21	-11	-1.3
Cc1oc(-c2cccc3ccccc23)nc1CN1CCN(c2ncnc3ccccc23)CC1	63*	/	-5	-17	-8	0.023
Cn1c(SCC(=O)Nc2cccc(F)c2)nc2c([nH]c3ccccc32)c1=O	3	2.5	0	0	-5	-0.41
CC(C)(CN1CCc2ccccc2C1)NS(=O)(=O)c1ccccc1	/	/	-11	-10	2	-0.88
O=S(=O)(c1ccccc1)c1cnc(-c2cccnc2)nc1-c1ccccc1	8	/	0	-3	3	0.35
Cc1[nH]c2ccccc2c1C(=O)COC(=O)C1CCC(=O)N1 (centres undefined)	0	/	0	-3	-3	0.74
O=C(CN1CCNC(=O)C1)NCCc1ccc(Cl)cc1Cl	-6	-0.43	3	/	-3	-0.023
CC(=O)c1c(C)[nH]c(C(=O)N(C)C(c2ccccc2)c2ccccc2)c1C	17	0.098	-5	-8	-4	-1.5
COc1cccc(-c2nc(-c3ccc(NC(=O)c4cccs4)cc3)no2)c1	58*	/	-4	-20	2	1.7
COc1cccc2sc(Nc3nc(-c4ccncc4)cs3)nc12	6	1	-3	/	54	0.69
Nc1nc2n(n1)C(=O)CC(c1ccccc1)N2 (centres undefined)	5	-2.2	-4	2	-23	0.12
CN(C)c1ccc(S(=O)(=O)N2CCCCC2)cc1NC(=O)COc1ccccc1F	/	/	5	0	-2	0.15
COc1ccc(Nc2c3c(nc4c(-c5ccccc5)c(C)nn24)CCC3)cc1	62*	/	-4	-7	-2	0.15
Cc1nc2ccc(NS(=O)(=O)c3c(C)c(C)cc(C)c3C)cc2s1	15	1.6	-3	-15	0	-0.54
Cn1nccc1C(=O)Nc1ccccc1C(=O)O	19	0.04	-4	178*	43	-1.5
Clc1ccc(OCCn2cnc3ccccc32)c(Cl)c1	68*	/	-1	1	3	/
Cc1cccc(Nc2nc(NCc3ccco3)c3ccccc3n2)c1	98*	/	-8	27	6	0.47
